Reference: article PMC5527967 (The Prostate, 2017)
Several values for one entry are separate records, joined by “and”; a condition that tells them apart may be missing. Equal values may be shown once. Read-outs that look alike come from different tables or passages of the source. Values belong to the molecule of their own block, whether it stands above or below them.

Tests used:
Akt pS473 in LNCaP cells = test: Western blot of Akt pS473; type: cell-based; details: 5 μM, 4 h
[1] = tested on: Akt pS473 in LNCaP/shPIK3CB#3 cells; test: Western blot of Akt pS473; type: cell-based; details: LNCaP/shPIK3CB#3, 5 μM, 4 h
Akt [2] = test: whole cell CETSA; type: cell-based; details: whole cell (in vivo), PC-3
Procedure, shortened: (§1)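 Intact PC-3 cells in regular media treated with test compound or solvent for 4 hrs, washed and collected in cold PBS. Aliquoted pellets heated 3 min at 37–69°C (4°C steps), cooled 2 min at room temperature, then iced. Lysed in RIPA by three liquid-nitrogen freeze-thaw cycles; soluble fraction Western blotted. Densities normalized 0–100%, Boltzmann sigmoid fit; ΔTm50 as compound vs solvent shift at 50% band loss.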

p110β [3] = molecular target: T1, p110β (Homo sapiens, UniProt P42338); test: cell lysate CETSA; type: binding
T1 sequence (P42338 whole entry): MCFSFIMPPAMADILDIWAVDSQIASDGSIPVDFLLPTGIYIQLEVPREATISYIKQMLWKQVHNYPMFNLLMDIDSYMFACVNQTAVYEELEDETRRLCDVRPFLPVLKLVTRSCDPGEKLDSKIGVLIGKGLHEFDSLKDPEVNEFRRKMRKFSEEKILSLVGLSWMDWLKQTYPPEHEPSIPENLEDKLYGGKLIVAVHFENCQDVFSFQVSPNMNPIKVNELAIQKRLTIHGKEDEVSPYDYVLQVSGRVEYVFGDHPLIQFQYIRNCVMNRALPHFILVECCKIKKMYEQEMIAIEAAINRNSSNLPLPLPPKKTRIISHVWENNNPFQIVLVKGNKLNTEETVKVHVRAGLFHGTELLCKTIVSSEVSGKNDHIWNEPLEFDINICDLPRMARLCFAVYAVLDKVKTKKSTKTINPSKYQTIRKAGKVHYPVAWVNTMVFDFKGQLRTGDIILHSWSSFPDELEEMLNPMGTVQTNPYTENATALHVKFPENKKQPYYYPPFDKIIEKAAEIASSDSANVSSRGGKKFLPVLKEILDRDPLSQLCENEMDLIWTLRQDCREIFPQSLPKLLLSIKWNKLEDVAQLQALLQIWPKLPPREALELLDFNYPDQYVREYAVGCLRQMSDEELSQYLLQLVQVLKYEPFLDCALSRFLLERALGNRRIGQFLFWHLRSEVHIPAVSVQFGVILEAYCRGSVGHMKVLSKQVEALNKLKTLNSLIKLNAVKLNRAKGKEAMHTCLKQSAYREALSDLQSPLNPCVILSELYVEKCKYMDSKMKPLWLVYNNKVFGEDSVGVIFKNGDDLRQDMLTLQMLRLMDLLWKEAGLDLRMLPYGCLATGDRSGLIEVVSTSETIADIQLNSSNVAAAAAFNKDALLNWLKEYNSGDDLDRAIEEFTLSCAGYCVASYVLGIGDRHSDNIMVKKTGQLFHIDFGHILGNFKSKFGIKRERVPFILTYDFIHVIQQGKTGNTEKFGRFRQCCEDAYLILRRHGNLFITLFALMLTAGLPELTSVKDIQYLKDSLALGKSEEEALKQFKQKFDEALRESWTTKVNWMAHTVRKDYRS
Procedure, shortened: (§2)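 Exponentially grown PC-3 cells in RIPA with protease inhibitors were put through three liquid-nitrogen freeze-thaw cycles, then ultracentrifuged 20 min at 4°C. Soluble lysate was incubated with test compound (5 μM) or DMSO for 45 min at room temperature. Aliquots were heated 3 min at 37–69°C in 4°C steps, cooled 3 min, and spun. Supernatant was Western blotted. Bands were normalized to 0–100% and fitted with a Boltzmann sigmoid. ΔTm50 is the compound-minus-solvent temperature at 50% band loss. Three experiments.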

Akt [4] = test: cell lysate CETSA; type: binding; details: cell lysate (in vitro), PC-3, compound 5 μM
Procedure, shortened: as §2

VPS34 = VPS34 (Homo sapiens, UniProt Q8NEB9); test: cell lysate CETSA; type: binding
Sequence of VPS34 (Q8NEB9 whole entry): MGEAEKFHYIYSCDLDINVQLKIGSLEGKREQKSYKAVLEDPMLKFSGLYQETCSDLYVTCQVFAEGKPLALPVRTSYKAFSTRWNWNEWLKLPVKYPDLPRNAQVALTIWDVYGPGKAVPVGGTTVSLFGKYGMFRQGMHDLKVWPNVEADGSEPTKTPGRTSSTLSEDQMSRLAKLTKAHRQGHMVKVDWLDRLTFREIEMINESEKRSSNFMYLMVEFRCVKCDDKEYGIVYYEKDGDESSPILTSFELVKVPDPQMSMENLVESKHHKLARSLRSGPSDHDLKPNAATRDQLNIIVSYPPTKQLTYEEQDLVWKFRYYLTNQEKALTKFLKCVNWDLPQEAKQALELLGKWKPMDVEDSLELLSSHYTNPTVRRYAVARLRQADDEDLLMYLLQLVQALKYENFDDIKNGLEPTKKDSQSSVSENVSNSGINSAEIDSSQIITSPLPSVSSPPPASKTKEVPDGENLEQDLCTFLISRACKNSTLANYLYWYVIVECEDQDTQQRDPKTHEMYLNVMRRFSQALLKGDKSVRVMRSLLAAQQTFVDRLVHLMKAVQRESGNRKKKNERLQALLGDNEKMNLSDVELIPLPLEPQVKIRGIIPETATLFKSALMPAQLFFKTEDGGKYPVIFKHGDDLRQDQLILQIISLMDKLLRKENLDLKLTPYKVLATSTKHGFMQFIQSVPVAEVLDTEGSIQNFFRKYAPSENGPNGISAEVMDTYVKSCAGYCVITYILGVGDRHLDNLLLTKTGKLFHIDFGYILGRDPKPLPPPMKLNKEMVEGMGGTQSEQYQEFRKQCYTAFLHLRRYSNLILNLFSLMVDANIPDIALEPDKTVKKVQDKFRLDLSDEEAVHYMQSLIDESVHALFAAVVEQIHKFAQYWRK
Procedure, shortened: as §2

aqueous solubility assay = type: physicochemical
p110β [5] = molecular target: T1, p110β; test: whole cell CETSA; type: cell-based; details: whole cell (in vivo), PC-3
Procedure, shortened: as §1

p110γ = p110γ (Homo sapiens, UniProt P48736); test: cell lysate CETSA; type: binding
Sequence of p110γ (P48736 whole entry): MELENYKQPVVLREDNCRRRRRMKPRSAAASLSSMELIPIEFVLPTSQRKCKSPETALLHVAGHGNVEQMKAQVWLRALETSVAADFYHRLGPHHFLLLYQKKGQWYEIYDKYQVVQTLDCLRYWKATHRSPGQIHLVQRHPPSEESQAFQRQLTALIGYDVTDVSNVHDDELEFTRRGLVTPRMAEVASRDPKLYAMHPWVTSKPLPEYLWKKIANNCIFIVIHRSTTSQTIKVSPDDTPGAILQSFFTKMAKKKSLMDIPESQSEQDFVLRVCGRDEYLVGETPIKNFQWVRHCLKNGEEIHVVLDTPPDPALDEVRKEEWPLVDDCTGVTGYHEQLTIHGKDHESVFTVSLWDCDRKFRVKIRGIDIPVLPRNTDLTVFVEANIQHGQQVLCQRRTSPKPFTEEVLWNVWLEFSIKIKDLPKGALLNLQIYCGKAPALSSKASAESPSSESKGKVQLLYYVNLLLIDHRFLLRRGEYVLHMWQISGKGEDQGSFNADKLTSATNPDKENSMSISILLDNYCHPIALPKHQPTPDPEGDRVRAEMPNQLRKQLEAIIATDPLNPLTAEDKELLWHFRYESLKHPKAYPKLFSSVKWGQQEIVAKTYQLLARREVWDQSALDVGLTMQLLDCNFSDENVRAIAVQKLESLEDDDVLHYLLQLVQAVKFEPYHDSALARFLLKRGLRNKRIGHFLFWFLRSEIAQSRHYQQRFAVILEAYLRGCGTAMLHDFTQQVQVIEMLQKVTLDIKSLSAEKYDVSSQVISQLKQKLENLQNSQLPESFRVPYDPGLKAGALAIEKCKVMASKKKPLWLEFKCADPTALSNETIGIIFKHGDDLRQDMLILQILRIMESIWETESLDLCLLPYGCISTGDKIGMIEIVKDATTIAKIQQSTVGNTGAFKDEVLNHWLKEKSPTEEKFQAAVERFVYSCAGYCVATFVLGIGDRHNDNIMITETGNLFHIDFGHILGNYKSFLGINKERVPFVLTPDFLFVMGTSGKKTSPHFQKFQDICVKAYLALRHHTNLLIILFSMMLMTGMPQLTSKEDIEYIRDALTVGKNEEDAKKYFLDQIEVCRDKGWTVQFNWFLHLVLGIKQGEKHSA
Procedure, shortened: as §2

p110α = p110α (Homo sapiens, UniProt P42336); test: cell lysate CETSA; type: binding
Sequence of p110α (P42336 whole entry): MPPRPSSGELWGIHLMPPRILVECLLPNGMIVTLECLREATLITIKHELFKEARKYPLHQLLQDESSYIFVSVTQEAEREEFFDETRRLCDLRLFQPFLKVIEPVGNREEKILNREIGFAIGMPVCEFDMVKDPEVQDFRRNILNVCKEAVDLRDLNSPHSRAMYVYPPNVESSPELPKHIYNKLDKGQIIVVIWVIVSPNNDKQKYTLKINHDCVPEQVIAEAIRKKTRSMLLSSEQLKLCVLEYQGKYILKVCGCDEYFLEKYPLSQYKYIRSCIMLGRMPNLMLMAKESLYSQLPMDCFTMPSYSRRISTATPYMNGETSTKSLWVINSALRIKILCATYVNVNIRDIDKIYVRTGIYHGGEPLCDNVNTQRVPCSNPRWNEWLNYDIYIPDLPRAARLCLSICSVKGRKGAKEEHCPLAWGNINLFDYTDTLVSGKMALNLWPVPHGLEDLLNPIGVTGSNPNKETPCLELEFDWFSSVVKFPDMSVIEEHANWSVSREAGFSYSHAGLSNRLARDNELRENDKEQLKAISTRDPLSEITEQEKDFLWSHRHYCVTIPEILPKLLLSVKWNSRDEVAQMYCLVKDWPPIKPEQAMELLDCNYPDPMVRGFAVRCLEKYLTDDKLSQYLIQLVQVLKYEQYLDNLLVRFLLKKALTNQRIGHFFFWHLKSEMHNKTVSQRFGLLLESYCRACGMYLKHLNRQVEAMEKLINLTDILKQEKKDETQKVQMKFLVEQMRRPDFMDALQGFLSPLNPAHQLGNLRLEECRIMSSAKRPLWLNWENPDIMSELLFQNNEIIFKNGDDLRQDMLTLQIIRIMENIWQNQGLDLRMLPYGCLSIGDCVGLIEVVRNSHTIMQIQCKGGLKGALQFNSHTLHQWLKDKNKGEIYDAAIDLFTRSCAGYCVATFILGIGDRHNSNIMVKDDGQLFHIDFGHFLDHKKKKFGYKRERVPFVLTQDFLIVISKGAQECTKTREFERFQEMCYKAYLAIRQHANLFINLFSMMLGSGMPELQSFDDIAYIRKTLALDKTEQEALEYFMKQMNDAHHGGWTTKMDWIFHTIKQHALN
Procedure, shortened: as §2

Akt pS473 in C4-2B cells = test: Western blot of FBS-stimulated Akt pS473; type: cell-based; details: 5 μM
Procedure, shortened: (§3)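 Cells serum-starved overnight, pretreated with test compound, then given 10% FBS. Lysates made in RIPA buffer with protease inhibitor cocktail, equal protein run on SDS-PAGE and transferred to PVDF. Blocked in 10% nonfat milk 1 hr, primary antibody (Akt pS473) overnight at 4°C, HRP secondary, chemiluminescent detection. Actin used as loading control.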

[6] = tested on: cyclin D1, CDK6 and p27^kip1 in C4-2B cells; test: Western blot of G1 phase proteins; type: cell-based; details: 5 μM
Procedure, shortened: (§4)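 After overnight serum starvation, cells received a 30-min pretreatment with solvent or test compound (5 μM), were stimulated with 10% FBS and were harvested at several time points. Lysates (RIPA plus protease inhibitors) were immunoblotted on PVDF for cyclin D1, CDK6 and p27kip1, with chemiluminescent detection and actin as loading control.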

PC-3 cells = test: WST-8 cell growth inhibition; type: cell-based; details: read-out: Cell Growth Inhibition EC50 (95% CI)
Procedure, shortened: (§5)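 Cells seeded at 8,000 per well and grown 24 hrs, then exposed to increasing concentrations of test compound or solvent for 3 days. WST-8 reagent added for 2 hrs at 37°C and OD read at 450 nm. Growth inhibition taken as percentage of solvent control OD. EC50 from log concentration vs normalized response fit, variable slope. Three independent experiments.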

[7] = tested on: Akt pS473 in C4-2B/MDV-R cells; test: Western blot of FBS-stimulated Akt pS473; type: cell-based; details: 5 μM
Procedure, shortened: as §3

C4-2B/MDV-R cells [8] = test: flow cytometry cell cycle analysis; type: cell-based; details: 16 h after 10% FBS
Procedure, shortened: (§6)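 Cells serum-starved overnight to synchronise, pretreated 30 min with solvent or test compound, then stimulated with 10% FBS for 16 h. Cells trypsinized, fixed and stained with propidium iodide. Counted on a flow cytometer (FACS) and cell cycle phase distribution calculated. Mean and SEM from at least three repeated experiments.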

22RV1 cells = test: WST-8 cell growth inhibition; type: cell-based; details: read-out: Cell Growth Inhibition EC50 (95% CI)
Procedure, shortened: as §5

C4-2B cells [9] = test: WST-8 cell growth inhibition; type: cell-based; details: read-out: Cell Growth Inhibition EC50 (95% CI)
Procedure, shortened: as §5

[10] = tested on: cyclin D1, CDK6 and p27^kip1 in C4-2B/MDV-R cells; test: Western blot of G1 phase proteins; type: cell-based; details: 5 μM
Procedure, shortened: as §4

C4-2B cells [11] = test: flow cytometry cell cycle analysis; type: cell-based; details: 16 h after 10% FBS
Procedure, shortened: as §6

C4-2B/MDV-R cells [12] = test: WST-8 cell growth inhibition; type: cell-based; details: read-out: Cell Growth Inhibition EC50 (95% CI)
Procedure, shortened: as §5

human p110α/p85α = human p110α/p85α (Homo sapiens, UniProt P42336); test: Kinase-Glo Plus luminescent kinase assay; type: biochemical; details: read-out: IC50 p110α; 2 μM ATP, 37°C, 2 h
Sequence of human p110α/p85α (P42336 whole entry): as above
Sequence of human p110α/p85α (P27986 whole entry partner): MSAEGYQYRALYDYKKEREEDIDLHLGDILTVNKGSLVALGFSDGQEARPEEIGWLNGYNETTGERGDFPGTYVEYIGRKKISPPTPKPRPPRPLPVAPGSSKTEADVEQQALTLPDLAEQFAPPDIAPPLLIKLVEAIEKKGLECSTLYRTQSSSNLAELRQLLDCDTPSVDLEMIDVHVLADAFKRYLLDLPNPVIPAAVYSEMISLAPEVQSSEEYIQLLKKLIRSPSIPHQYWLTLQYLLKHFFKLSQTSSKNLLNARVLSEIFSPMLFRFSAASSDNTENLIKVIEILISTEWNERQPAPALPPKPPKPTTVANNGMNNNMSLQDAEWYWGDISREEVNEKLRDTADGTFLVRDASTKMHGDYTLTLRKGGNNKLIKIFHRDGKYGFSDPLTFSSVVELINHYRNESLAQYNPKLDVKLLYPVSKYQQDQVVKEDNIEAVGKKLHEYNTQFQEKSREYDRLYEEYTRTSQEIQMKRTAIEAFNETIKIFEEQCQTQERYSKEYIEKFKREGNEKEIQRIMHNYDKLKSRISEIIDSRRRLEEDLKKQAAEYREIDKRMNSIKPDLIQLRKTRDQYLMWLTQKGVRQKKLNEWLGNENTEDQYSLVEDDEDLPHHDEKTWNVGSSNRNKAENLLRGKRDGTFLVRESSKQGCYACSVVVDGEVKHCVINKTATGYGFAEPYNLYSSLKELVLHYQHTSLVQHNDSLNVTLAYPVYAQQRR

human p110δ/p85α = human p110δ/p85α (Homo sapiens, UniProt O00329); test: Kinase-Glo Plus luminescent kinase assay; type: biochemical; details: read-out: IC50 p110δ; 2 μM ATP, 37°C, 2 h
[13] = cell lysate (in vitro), PC-3, compound 5 μM

Compound: O=c1[nH]c2ccccc2n1C1CCN(Cc2ccc(-c3nc4cc5[nH]cnc5cc4nc3-c3ccccc3)cc2)CC1 [AKT-i8]
effect on Akt pS473 (Akt pS473 in LNCaP cells): completely abolished | effect on Akt pS473 [1]: retained their full capacity

Compound: Cc1cc([C@@H](C)Nc2ccccc2C(=O)O)c2nc(N3CCOCC3)cc(=O)n2c1 [AZD6482]
effect on Akt pS473 (Akt pS473 in LNCaP cells): completely abolished | effect on Akt pS473 [1]: only partially inhibited

Compound: C[C@@H](Nc1cc(F)cc(F)c1)c1cc(C(=O)N(C)C)cc2c(=O)cc(N3CCOCC3)oc12 [AZD8186]
effect on Akt pS473 (Akt pS473 in LNCaP cells): completely abolished | effect on Akt pS473 [1]: only partially inhibited

Compound: Nc1cc(C(F)(F)F)c(-c2cc(N3CCOCC3)nc(N3CCOCC3)n2)cn1 [BKM120]
effect on Akt pS473 (Akt pS473 in LNCaP cells): completely abolished | effect on Akt pS473 [1]: retained their full capacity

Compound: CC(CC(C(N)=O)(c1ccccc1)c1ccccc1)N(C)C (stereo not drawn) [BL139]
ΔTm50 Akt (Akt [2]): 2.60 °C | ΔTm at 5 µM (p110β [3]; human, 0.75 h, read-out: ΔTm50 p110β): 12.4 °C | ΔTm50 Akt (Akt [4]): 2.44 °C | ΔTm at 5 µM (VPS34; human, 0.75 h, read-out: ΔTm50 VPS34): 0.14 °C | solubility (aqueous solubility assay; aqueous): 37400 µg/mL and 99200 µM | ΔTm50 p110β (p110β [5]; 240 min): 5.78 °C | ΔTm at 5 µM (p110γ; human, 0.75 h, read-out: ΔTm50 p110γ): 0.84 °C | ΔTm at 5 µM (p110α; human, 0.75 h, read-out: ΔTm50 p110α): 1.51 °C

Compound: Cc1nc(NC(=O)N2CCC[C@H]2C(N)=O)sc1-c1ccnc(C(C)(C)C(F)(F)F)c1 [BYL719]
effect on Akt pS473 (Akt pS473 in LNCaP cells): partial inhibitory effect

EC50 (PC-3 cells; Homo sapiens, PC-3, 72 h): 14.5 µM | EC50 (22RV1 cells; Homo sapiens, 22Rv1, 72 h): 26.1 µM
Compound: Cc1c(Cn2c(C)nc3c(C(=O)O)cc(N4CCOCC4)cc32)cccc1C(F)(F)F [GSK2636771]
effect on Akt pS473 (Akt pS473 in LNCaP cells): partial inhibitory effect | effect on FBS-stimulated Akt pS473 levels (Akt pS473 in C4-2B cells): abolished | CDK6 protein levels [6]: no obvious alteration | FBS-induced increase of cyclin D1 protein levels [6]: largely suppressed | p27^kip1 protein levels [6]: largely elevated | effect on FBS-stimulated Akt pS473 levels [7]: only partially suppressed | cell cycle distribution (G0/G1 and S-phase) (C4-2B/MDV-R cells [8]): significantly increased G0/G1 population accompanied with a large reduction of S-phase cells | EC50 (C4-2B cells [9]; 72 h): 28.9 µM | effect on Akt pS473 [1]: lost their inhibitory effect | CDK6 protein levels [10]: no obvious alteration | FBS-induced increase of cyclin D1 protein levels [10]: largely suppressed | cell cycle distribution (G0/G1 and S-phase) (C4-2B cells [11]): significantly increased G0/G1 population accompanied with a large reduction of S-phase cells | EC50 (C4-2B/MDV-R cells [12]; 72 h): 42.3 µM

Compound: CNC(=O)c1ccc(N2C(=S)N(c3ccc(C#N)c(C(F)(F)F)c3)C(=O)C2(C)C)cc1F [MDV3100]
effect on FBS-stimulated Akt pS473 levels (Akt pS473 in C4-2B cells): enhanced

Compound: Cc1cc(C(C)Nc2ccccc2)c2nc(N3CCOCC3)cc(=O)n2c1 (stereo not drawn) [TGX221]
ΔTm50 Akt (Akt [2]): 1.18 °C | effect on Akt pS473 (Akt pS473 in LNCaP cells): partial inhibitory effect | IC50 (human p110α/p85α): 2.09 µM | EC50 (PC-3 cells; PC-3, 3 days): 7.43 µM | ΔTm50 p110β (p110β [3]; [13]): 04.02 °C | ΔTm50 Akt (Akt [4]): 1.49 °C | ΔTm50 VPS34 (VPS34; [13]): 0.42 °C | cell cycle distribution (G0/G1 and S-phase) (C4-2B/MDV-R cells [8]): significantly increased G0/G1 population accompanied with a large reduction of S-phase cells | EC50 (22RV1 cells; 22RV1, 3 days): 17.6 µM | IC50 (human p110δ/p85α): 0.374 µM | Aqueous solubility (aqueous solubility assay): < 1.0 mg/ml and <2.74 mM | ΔTm50 p110β (p110β [5]): 1.72 °C | EC50 (C4-2B cells [9]; C4-2B, 3 days): 22.6 µM | effect on Akt pS473 [1]: lost their inhibitory effect | ΔTm50 p110γ (p110γ; [13]): 0.68 °C | ΔTm50 p110α (p110α; [13]): 1.57 °C | cell cycle distribution (G0/G1 and S-phase) (C4-2B cells [11]): significantly increased G0/G1 population accompanied with a large reduction of S-phase cells | EC50 (C4-2B/MDV-R cells [12]; C4-2B/MDV-R, 3 days): 31.3 µM
